Reference: ChEMBL document CHEMBL4177600, “Identification of novel PI3K inhibitors through a scaffold hopping strategy” (Bioorg Med Chem Lett, 2017)

Key:
[1] = Inhibition of PI3K in serum-stimulated human U2OS cells assessed as decrease in AKT1 phosphorylation at S473 by C-ELISA; format: cell-based
Method in brief: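 U2OS osteosarcoma cells grown in 0.1% FBS, then serum-stimulated; endogenous phospho-Akt1 (Ser473) quantified by cell ELISA with chemiluminescent substrate. EC50 from sigmoid dose-response fit; two independent experiments in duplicate.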

[2] = system: Serine/threonine-protein kinase B-raf (Homo sapiens), P15056 [V600E]; test: Inhibition of recombinant human N-terminal GST/HIS6-tagged BRAF V600E mutant (Q417 to H766 residues) expressed in Sf9 insect cells at 1 uM using MEK1-KM as substrate by fliter binding assay relative to control
Chain of Serine/threonine-protein kinase B-raf (Homo sapiens), P15056 [V600E] (P15056 whole entry V600E, the tested form may be a part): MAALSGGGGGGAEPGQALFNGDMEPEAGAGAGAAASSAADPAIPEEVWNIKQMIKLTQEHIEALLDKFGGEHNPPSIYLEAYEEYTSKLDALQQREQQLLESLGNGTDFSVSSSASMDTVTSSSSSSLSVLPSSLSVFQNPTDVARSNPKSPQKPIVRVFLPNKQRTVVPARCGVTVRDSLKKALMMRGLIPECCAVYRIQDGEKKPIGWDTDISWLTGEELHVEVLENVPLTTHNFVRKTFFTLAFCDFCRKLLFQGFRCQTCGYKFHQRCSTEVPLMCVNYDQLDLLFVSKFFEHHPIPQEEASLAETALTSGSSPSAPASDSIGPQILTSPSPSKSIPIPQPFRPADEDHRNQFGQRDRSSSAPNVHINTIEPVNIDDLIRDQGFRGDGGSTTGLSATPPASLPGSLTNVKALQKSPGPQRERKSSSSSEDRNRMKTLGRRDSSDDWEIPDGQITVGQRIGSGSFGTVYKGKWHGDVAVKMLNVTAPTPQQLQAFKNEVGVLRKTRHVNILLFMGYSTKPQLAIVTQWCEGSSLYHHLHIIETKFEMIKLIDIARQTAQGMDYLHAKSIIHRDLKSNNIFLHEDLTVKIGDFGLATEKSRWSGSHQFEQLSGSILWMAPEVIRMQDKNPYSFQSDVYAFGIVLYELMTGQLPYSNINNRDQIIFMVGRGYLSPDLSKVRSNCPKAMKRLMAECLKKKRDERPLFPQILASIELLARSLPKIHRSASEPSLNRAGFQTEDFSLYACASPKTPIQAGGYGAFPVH
Method in brief: (§1)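 Kinase panel of 24 enzymes, each tested at 1 µM; percent inhibition reported as the average of two independent data points.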

[3] = target: T1, Serine/threonine-protein kinase Chk1 (Homo sapiens) (UniProt O14757); test: Inhibition of recombinant human N-terminal GST/HIS6-tagged CHK1 (M1 to T476 residues) expressed in baculovirus infected Sf9 insect cells at 1 uM using S6 peptide as substrate by fliter binding assay relative to control; method in brief: as §1
T1 sequence (whole entry): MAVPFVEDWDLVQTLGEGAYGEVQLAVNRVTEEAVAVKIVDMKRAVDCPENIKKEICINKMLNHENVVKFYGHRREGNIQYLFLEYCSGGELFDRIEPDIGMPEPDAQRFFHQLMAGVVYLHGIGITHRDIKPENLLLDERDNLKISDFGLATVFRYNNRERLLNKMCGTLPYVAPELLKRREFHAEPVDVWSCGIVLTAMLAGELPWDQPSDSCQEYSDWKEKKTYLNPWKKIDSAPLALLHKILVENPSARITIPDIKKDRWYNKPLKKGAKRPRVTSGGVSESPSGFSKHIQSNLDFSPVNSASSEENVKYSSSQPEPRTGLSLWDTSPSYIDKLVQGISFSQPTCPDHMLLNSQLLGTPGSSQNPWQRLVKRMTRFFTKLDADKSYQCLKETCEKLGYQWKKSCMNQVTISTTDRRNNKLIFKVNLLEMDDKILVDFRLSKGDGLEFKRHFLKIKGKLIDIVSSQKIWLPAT

[4] = target: CDK8/Cyclin C (Homo sapiens) (UniProt P49336+P24863); test: Inhibition of recombinant human N-terminal GST/HIS6-tagged CDK8 (M1 to Y463 residues)/human N-terminal His6-tagged Cyclin C (M1 to S283 residues) expressed in Sf9 insect cells at 1 uM using RBER-IRStide as substrate by fliter binding assay relative to control; method in brief: as §1
[5] = target: Fibroblast growth factor receptor 1 (Homo sapiens) (UniProt P11362); test: Inhibition of recombinant human N-terminal GST/His6-tagged FGFR1 (G400 to R820 residues) expressed in Sf9 insect cells at 1 uM using poly(Glu,Tyr)4:1 as substrate by filter binding method relative to control; method in brief: as §1
[6] = target: T2, Inhibitor of nuclear factor kappa-B kinase subunit beta (Homo sapiens) (UniProt O14920); test: Inhibition of recombinant human N-terminal GST/His6-tagged IKKbeta (M1 to S756 residues) expressed in baculovirus infected Sf9 cells at 1 uM using IKBa derived peptide as substrate by filter binding method relative to control; method in brief: as §1
T2 sequence (whole entry): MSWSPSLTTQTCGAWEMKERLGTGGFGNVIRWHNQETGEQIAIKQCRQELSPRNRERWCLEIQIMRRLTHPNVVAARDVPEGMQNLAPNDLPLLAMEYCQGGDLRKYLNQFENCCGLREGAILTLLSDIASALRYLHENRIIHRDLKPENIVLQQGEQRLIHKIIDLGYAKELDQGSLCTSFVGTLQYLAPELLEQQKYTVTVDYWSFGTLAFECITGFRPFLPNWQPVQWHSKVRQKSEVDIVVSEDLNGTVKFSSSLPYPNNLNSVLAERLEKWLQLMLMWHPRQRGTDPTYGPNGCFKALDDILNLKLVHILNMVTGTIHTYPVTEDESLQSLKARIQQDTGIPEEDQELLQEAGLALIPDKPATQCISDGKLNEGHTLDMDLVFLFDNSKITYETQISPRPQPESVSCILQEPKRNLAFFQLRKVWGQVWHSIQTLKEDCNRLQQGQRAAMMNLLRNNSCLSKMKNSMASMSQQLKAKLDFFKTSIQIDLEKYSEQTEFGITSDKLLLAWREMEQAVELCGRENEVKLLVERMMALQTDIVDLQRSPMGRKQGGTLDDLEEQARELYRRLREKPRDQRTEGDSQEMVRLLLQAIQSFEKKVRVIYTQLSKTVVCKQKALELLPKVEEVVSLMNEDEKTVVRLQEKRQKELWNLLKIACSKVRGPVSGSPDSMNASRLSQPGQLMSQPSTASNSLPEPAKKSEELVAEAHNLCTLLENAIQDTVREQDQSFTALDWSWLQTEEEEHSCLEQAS

[7] = target: Tyrosine-protein kinase JAK2 (Homo sapiens) (UniProt O60674); test: Inhibition of recombinant human N-terminal GST/His6-tagged JAK2 (P717 to G1132 residues) expressed in Sf9 insect cells at 1 uM using TRK-C-derived peptide as substrate by filter binding method relative to control; method in brief: as §1
Chain of Tyrosine-protein kinase JAK2 (Homo sapiens) (O60674 whole entry, the tested form may be a part): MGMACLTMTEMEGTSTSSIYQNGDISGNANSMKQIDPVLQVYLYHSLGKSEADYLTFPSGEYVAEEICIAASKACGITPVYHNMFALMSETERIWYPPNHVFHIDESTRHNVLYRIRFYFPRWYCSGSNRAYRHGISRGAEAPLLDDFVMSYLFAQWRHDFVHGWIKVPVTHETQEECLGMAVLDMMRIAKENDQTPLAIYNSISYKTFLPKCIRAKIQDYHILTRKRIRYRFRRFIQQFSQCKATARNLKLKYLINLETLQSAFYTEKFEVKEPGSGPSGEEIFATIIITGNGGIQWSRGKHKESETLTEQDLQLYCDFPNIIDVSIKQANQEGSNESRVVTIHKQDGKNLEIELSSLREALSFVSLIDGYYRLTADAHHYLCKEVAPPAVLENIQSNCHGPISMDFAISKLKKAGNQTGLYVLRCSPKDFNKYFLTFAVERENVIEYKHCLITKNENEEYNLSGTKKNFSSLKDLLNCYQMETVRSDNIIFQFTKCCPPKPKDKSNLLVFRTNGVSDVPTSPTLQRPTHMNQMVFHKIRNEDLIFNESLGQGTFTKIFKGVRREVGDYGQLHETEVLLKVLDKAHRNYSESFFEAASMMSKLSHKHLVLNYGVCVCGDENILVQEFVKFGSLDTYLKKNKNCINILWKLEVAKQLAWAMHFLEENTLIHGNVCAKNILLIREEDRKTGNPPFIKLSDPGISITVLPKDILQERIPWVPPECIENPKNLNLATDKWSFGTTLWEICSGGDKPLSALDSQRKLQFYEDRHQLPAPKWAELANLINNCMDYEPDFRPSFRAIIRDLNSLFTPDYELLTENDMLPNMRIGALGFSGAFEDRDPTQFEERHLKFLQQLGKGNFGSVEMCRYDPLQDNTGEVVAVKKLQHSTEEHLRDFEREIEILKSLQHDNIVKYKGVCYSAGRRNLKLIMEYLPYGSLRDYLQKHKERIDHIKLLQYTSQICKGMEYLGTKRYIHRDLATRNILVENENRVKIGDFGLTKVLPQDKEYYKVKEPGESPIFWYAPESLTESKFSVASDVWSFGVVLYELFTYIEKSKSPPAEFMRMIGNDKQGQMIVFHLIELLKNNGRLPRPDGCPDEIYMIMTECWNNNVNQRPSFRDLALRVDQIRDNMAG

[8] = target: Ribosomal protein S6 kinase alpha-1 (Homo sapiens) (UniProt Q15418); test: Inhibition of RPS6KA1 (unknown origin) at 1 uM relative to control; method in brief: as §1
Chain of Ribosomal protein S6 kinase alpha-1 (Homo sapiens) (Q15418 whole entry, the tested form may be a part): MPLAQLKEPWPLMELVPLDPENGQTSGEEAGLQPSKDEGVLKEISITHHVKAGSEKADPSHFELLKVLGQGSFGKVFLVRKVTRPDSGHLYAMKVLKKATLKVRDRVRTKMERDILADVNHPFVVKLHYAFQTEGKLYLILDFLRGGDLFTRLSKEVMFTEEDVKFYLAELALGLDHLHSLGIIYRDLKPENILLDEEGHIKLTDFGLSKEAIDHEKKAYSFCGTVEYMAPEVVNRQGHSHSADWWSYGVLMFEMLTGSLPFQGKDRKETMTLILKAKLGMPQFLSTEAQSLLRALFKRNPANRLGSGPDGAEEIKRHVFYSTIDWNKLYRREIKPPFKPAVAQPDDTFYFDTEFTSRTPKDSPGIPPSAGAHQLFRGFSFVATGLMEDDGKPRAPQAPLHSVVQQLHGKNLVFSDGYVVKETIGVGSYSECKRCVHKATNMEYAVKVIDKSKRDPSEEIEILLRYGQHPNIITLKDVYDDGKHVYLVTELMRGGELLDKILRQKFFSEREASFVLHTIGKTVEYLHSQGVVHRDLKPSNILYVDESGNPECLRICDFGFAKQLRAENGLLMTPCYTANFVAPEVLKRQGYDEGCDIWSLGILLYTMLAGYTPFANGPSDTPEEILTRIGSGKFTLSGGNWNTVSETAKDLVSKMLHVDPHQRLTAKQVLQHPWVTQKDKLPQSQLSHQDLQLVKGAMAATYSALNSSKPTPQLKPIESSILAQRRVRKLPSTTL

[9] = target: Vascular endothelial growth factor receptor 2 (Homo sapiens) (UniProt P35968); test: Inhibition of recombinant human N-terminal GST-tagged VEGFR2 (D807 to V1356 residues) expressed in Sf9 insect cells at 1 uM using Poly(Glu:Tyr)4:1 as substrate by filter binding method relative to control; method in brief: as §1
Chain of Vascular endothelial growth factor receptor 2 (Homo sapiens) (P35968 whole entry, the tested form may be a part): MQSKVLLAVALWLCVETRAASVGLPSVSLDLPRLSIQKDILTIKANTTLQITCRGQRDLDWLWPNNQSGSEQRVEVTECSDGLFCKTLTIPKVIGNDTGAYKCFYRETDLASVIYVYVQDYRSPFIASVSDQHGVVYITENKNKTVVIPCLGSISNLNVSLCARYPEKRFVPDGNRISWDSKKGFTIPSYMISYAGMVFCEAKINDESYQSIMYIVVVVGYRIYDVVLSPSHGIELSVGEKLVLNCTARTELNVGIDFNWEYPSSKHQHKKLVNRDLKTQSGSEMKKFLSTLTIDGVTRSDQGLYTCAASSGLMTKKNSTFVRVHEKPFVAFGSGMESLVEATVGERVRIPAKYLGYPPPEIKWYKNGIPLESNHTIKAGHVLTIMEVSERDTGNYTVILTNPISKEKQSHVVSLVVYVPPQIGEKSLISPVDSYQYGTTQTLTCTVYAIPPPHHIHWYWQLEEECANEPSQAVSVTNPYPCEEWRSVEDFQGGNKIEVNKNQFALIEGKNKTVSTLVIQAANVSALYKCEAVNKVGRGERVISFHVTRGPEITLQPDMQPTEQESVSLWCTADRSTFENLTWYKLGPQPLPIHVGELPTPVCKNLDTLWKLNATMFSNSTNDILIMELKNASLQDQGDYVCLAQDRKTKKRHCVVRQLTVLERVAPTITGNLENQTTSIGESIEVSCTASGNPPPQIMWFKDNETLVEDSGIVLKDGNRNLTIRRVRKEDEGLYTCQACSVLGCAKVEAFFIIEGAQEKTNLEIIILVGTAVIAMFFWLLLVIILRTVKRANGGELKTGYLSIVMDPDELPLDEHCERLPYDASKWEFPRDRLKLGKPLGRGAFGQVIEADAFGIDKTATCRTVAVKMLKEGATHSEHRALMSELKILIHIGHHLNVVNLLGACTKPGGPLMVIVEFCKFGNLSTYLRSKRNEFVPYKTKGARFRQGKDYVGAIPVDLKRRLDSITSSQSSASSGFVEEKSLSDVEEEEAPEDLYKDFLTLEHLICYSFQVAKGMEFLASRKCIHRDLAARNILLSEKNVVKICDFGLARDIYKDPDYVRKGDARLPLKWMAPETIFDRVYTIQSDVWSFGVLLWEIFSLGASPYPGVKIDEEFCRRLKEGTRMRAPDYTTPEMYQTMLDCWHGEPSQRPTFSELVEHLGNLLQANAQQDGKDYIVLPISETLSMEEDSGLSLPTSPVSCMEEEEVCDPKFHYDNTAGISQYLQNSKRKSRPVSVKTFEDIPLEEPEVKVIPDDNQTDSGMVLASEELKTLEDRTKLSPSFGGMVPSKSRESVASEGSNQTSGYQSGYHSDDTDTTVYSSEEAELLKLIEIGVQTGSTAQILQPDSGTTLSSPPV

[10] = Stability in mouse liver microsomes assessed as parent compound remaining at 0.5 uM after 30 mins by LC-MS/MS analysis; format: ADME, microsome; conditions: read-out: Stability
Method in brief: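 Single time-point stability assay: 0.5 µM compound, 0.5 mg/ml human or mouse liver microsomes in 0.1 M potassium phosphate pH 7.4, with NADPH-regenerating system, 30 min at 37 °C with shaking. Reaction quenched with acetonitrile/0.1% formic acid and centrifuged; supernatant analysed by LC-MS/MS. Reported as percent remaining; duplicates.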

[11] = target: CYP3A4 (Homo sapiens, UniProt P08684); test: Inhibition of CYP3A4 (unknown origin) at 10 uM relative to control; format: ADME
Chain of CYP3A4 (P08684 whole entry): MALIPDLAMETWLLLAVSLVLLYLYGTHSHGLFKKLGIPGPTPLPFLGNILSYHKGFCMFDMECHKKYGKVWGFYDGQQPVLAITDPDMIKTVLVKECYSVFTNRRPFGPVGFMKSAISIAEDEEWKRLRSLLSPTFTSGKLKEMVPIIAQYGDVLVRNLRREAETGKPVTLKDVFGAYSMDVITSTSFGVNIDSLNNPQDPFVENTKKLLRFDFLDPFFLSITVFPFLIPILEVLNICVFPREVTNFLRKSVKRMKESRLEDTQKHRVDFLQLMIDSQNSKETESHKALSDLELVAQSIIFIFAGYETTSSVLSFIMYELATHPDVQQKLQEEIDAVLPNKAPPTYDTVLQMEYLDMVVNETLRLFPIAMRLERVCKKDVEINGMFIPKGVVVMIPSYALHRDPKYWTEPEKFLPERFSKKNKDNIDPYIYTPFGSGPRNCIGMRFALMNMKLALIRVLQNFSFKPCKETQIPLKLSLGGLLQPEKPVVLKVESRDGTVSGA
Method in brief: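 CYP1A2, 2C9, 2C19, 2D6 and 3A4 inhibition measured at 10 µM test compound in duplicate; percent inhibition reported.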

[12] = Permeability of the compound at 300 uL after 5 hrs by PAMPA; format: ADME; conditions: read-out: permeability
Method in brief: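 Pre-coated PAMPA plates with a tri-layer phospholipid membrane. Donor held compound in PBS at the highest concentration soluble in PBS; acceptor was PBS. Incubated 5 h at room temperature, with propranolol and sorafenib (10 µM) as high and low permeability controls. Donor and acceptor concentrations measured by LC-MS/MS; Pe (10^-6 cm/s) calculated from acceptor/equilibrium concentrations, 0.3 cm² area and well volumes.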

| SMILES | EC50 [1] | inhibition [2] | inhibition [3] | inhibition [4] | inhibition [5] | inhibition [6] | inhibition [7] | inhibition [8] | inhibition [9] | remaining at 0.5 h, 0.5 µM [10] | inhibition at 10 µM [11] | Papp at 5 h [12] |
| --- | --- | --- | --- | --- | --- | --- | --- | --- | --- | --- | --- | --- |
| CS(=O)(=O)N1CCN(Cc2nc3c(N4CCOCC4)nc(-c4cnc(N)nc4)cn3n2)CC1 | 87.2 nM | < 25% | < 25% | < 25% | < 25% | < 25% | < 25% | < 25% | < 25% | 100% | < 25% | 1.92 ×10⁻⁶ cm/s |
| CS(=O)(=O)N1CCN(Cc2cn3nc(-c4cnc(N)nc4)nc(N4CCOCC4)c3n2)CC1 | 52.8 nM | < 25% | < 25% | < 25% | < 25% | < 25% | < 25% | < 25% | < 25% | 100% | < 25% | 3.54 ×10⁻⁶ cm/s |
| CS(=O)(=O)N1CCN(Cc2cc3c(N4CCOCC4)nc(-c4cnc(N)nc4)cn3n2)CC1 | 30.5 nM | < 25% | < 25% | < 25% | < 25% | < 25% | < 25% | < 25% | < 25% | 100% | < 25% | 0.93 ×10⁻⁶ cm/s |
| CS(=O)(=O)N1CCN(Cc2nc3c(N4CCOCC4)nc(-c4cnc(N)nc4)c(Cl)n3n2)CC1 | 68.6 nM | < 25% | < 25% | < 25% | < 25% | < 25% | < 25% | < 25% | < 25% | 96% | < 25% | 0.69 ×10⁻⁶ cm/s |
